In ChEMBL document CHEMBL2169747, “Synthesis and biological properties of highly sequence-specific-alkylating N-methylpyrrole-N-methylimidazole polyamide conjugates” (J Med Chem, 2012):

Key:
A549 [1] = experiment: Downregulation of EPM2A gene expression in human A549 cells at 26 nM after 12 hrs by microarray analysis relative to control; format: functional
Method in brief: (§1)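 A549 cells, 4 × 10^5 per 60 mm dish, were exposed to conjugate for 12 h in medium with 0.1% DMSO; vehicle control was 0.1% DMSO. Whole human genome (~25 000 genes) expression was profiled by microarray and expression compared with the control.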

A549 [2] = experiment: Downregulation of TNIK gene expression in human A549 cells at 26 nM after 12 hrs by microarray analysis relative to control; format: functional
Method in brief: (§2)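 A549 cells (RPMI-1640, 10% heat-inactivated FBS, penicillin/streptomycin, 37 °C, 5% CO2) seeded at 4 × 10^5 per 60 mm dish. Exposed 12 h to conjugate at 21, 26, 34 or 100 nM in medium with 0.1% DMSO, against 0.1% DMSO control. Whole-genome (~25 000 genes) expression profiled by microarray.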

A549 [3] = experiment: Downregulation of Q5WOV6 gene expression in human A549 cells at 26 nM after 12 hrs by microarray analysis relative to control; format: functional; method in brief: as §2
A549 [4] = experiment: Downregulation of HS2ST1 gene expression in human A549 cells at 26 nM after 12 hrs by microarray analysis relative to control; format: functional; method in brief: as §1
Mus musculus = experiment: Toxicity in BALB/c nu/nu mouse at 1.6 mg/kg, iv administered as liposomal conjugate for 14 days; format: organism-based; design: dose 1.6 mg/kg, route intravenous; conditions: in vivo, 336 h
Method in brief: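 Pre-test in male BALB/c-nu/nu mice without xenografts. Naked conjugate was dissolved in 100% DMSO and given ip at 0.50 mg/kg (12.5 μg/mouse). Liposomal conjugate (0.33 mg/mL in 17 mM lipid, hydrated with water and sonicated) was given iv at 1.6 mg/kg (41 μg/mouse), 125 μL single dose.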

A549 [5] = experiment: Upregulation of BTG2 gene expression in human A549 cells at 26 nM after 12 hrs by microarray analysis relative to control; format: functional
Method in brief: (§3)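 4 ×10^5 A549 cells seeded per 60 mm dish and treated 12 h with conjugate (21, 26, 34 or 100 nM) in medium; control medium contained 0.1% DMSO, with conjugates added as 0.1% DMSO solutions. Whole human genome (~25 000 genes) expression profiled by microarray against the DMSO control. A549 culture: RPMI-1640 with 10% heat-inactivated FBS, penicillin/streptomycin, 37 °C, 5% CO2.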

A549 [6] = experiment: Downregulation of ACTG gene expression in human A549 cells at 26 nM after 12 hrs by microarray analysis relative to control; format: functional; method in brief: as §1
A549 [7] = experiment: Upregulation of PPM1D gene expression in human A549 cells at 26 nM after 12 hrs by microarray analysis relative to control; format: functional; method in brief: as §3
A549 [8] = experiment: Upregulation of KRTHA4 gene expression in human A549 cells at 34 nM after 12 hrs by microarray analysis relative to control; format: functional; method in brief: as §3
A549 [9] = experiment: Downregulation of Q8N570 gene expression in human A549 cells at 34 nM after 12 hrs by microarray analysis relative to control; format: functional; method in brief: as §2
A549 [10] = experiment: Downregulation of RABGAP1L gene expression in human A549 cells at 34 nM after 12 hrs by microarray analysis relative to control; format: functional; method in brief: as §2
A549 [11] = experiment: Downregulation of SIPA1L1 gene expression in human A549 cells at 34 nM after 12 hrs by microarray analysis relative to control; format: functional; method in brief: as §2
A549 [12] = experiment: Downregulation of GPX6 gene expression in human A549 cells at 34 nM after 12 hrs by microarray analysis relative to control; format: functional; method in brief: as §1
A549 [13] = experiment: Downregulation of OR1C1 gene expression in human A549 cells at 34 nM after 12 hrs by microarray analysis relative to control; format: functional; method in brief: as §2

Structure (SMILES)	fold change (FC) (A549 [1])	fold change (FC) (A549 [2])	fold change (FC) (A549 [3])	fold change (FC) (A549 [4])	Activity (Mus musculus)	fold change (FC) (A549 [5])	fold change (FC) (A549 [6])	fold change (FC) (A549 [7])	fold change (FC) (A549 [8])	fold change (FC) (A549 [9])	fold change (FC) (A549 [10])	fold change (FC) (A549 [11])	fold change (FC) (A549 [12])	fold change (FC) (A549 [13])
CC(=O)Nc1cn(C)c(C(=O)Nc2cc(C(=O)Nc3cc(C(=O)NCCC(=O)Nc4cc(C(=O)NCCCC(=O)Nc5cc(C(=O)NCCC(=O)Nc6cn(C)c(C(=O)Nc7ccc8[nH]c(C(=O)N9CC(CCl)c%10c9cc(O)c9ccccc%109)cc8c7)n6)n(C)c5)n(C)c4)n(C)c3)n(C)c2)n1 (racemic)	0.353	0.312	0.324	0.329	Non-toxic	10.1	0.311	5.7						
CC(=O)Nc1cn(C)c(C(=O)Nc2cn(C)c(C(=O)Nc3cc(C(=O)NCCC(=O)Nc4cc(C(=O)NCCCC(=O)Nc5cn(C)c(C(=O)NCCC(=O)Nc6cn(C)c(C(=O)Nc7ccc8[nH]c(C(=O)N9CC(CCl)c%10c9cc(O)c9ccccc%109)cc8c7)n6)n5)n(C)c4)n(C)c3)n2)n1 (racemic)									6.1	0.186	0.276	0.309	0.322	0.324
